High-throughput results (PubChem)
Rows were chosen to be rich in hits. Some 3.1% of all compounds tested hit in one or more screens of this group.
ADAM17 inh = inhibits human ADAM17 | P78536 | recombinant ADAM17, EDANS/DABCYL FRET peptide cleavage | inhibition, % at 6.95 µM | 370,000 compounds, 0.83% hits;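 active = inhibition above the mean of compounds lying between control limits plus 3 SD, set per campaign, cut at about 8.5% in these data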
Target sequence (P78536 215-824 limits assumed): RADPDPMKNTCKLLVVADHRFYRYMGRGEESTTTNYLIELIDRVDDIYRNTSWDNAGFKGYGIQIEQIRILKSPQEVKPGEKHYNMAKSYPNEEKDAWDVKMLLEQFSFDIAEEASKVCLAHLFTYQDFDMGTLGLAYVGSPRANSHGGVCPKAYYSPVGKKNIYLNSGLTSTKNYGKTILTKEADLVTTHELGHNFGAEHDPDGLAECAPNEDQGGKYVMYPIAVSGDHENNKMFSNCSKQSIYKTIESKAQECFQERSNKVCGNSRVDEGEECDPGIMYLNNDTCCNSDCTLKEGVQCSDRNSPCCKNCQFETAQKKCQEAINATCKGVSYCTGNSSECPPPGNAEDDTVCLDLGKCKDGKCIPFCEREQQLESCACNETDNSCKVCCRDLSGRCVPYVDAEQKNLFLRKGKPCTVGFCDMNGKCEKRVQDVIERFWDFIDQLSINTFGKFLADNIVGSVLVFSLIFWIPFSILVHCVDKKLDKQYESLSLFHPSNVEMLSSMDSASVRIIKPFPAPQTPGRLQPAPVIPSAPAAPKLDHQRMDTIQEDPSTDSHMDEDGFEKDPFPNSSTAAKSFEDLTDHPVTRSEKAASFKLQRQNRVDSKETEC
V-ATPase pHluor = alters yeast V-ATPase proton transport; 350,000 compounds, 0.37% hits; response, % at 10 µM; S. cerevisiae, pHLuorin cytosolic pH fluorescence; in the data active = response mostly above about 7.3%, no sharp cut-off; inactive = mostly below about 5.4%; note: actives read high
Lipid droplet = hepatic lipid droplet formation modulation; 240,000 compounds, 0.4% hits; AML12 mouse hepatocytes, oleate lipid droplets, BODIPY imaging; inhibition, % at 6.5 µM;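 active = lipid droplet intensity inhibited by at least 50%, with more than 500 cells counted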
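Test system: AML12 mouse liver cells; schedule: overnight exposure; technique: high-content imaging of BODIPY-stained droplets and DAPI nuclei; read-out: % inhibition of corrected integrated BODIPY droplet signal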
MPTP inh = inhibitors of mitochondrial permeability transition pore | isolated mouse mitochondria, Ca2+ swelling absorbance, 30 min | inhibition, % at 10 µM | 360,000 compounds, 1.4% hits;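 active = inhibition of 50% or more, scaled per plate between neutral and stimulator controls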
aDG glyco up = increases alpha dystroglycan glycosylation | Pro5-aDG cells, alpha-DG glycosylation AlphaScreen (IIH6); 0% Pro5, 100% B10-LARGE cell signal | activation, % at 10 µM | 360,000 compounds, 0.22% hits | AID 624168;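 active = activation of at least 8% versus controls, or a plate z-score of at least 8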;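 note: Pro5 are CHO cells carrying HIG-tagged alpha-DG that lacks glycosylation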
ADAM10 inh = inhibitors of human ADAM10. AID 720582. recombinant ADAM10, EDANS/DABCYL FRET peptide cleavage, 3 h. 370,000 compounds, 0.62% hits. inhibition, % at 7 µM. O14672;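 active = inhibition above a per-campaign cutoff equal to the mean of compounds falling between control-based bounds plus 3 SD, cut at about 20% in these data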
ADAM10 ctr = counter-screen for ADAM17 exosite inhibitors: inhibitors of human ADAM10; shares compounds with ADAM17 inh; recombinant ADAM10, EDANS/DABCYL FRET peptide cleavage, 3 h; inhibition, % at 6.95 µM; 2,900 compounds, 47% hits; AID 743256;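 active = mean inhibition over the triplicate runs exceeds the activity threshold set in the earlier primary screen, cut at about 20% in these data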
ADAM17 confirm = confirmation of inhibitors of human ADAM17 | shares compounds with ADAM17 inh | recombinant ADAM17, EDANS/DABCYL QFRET peptide cleavage | inhibition, % at 6.95 µM | 2,900 compounds, 65% hits | AID 743257;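 active = mean inhibition across replicates above the hit cutoff set in the primary screen, cut at about 8.5% in these data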
Each line names hits and unclear results; the compound was inactive in the other large screens (follow-up assays come after a bar, where shown).

CCOc1ccccc1C1c2[nH]c3ccccc3c2C[C@H]2C(=O)N(C3CCN(Cc4ccccc4)CC3)CC(=O)N12 (stereo partly specified)	ADAM17 inh 9.7 | ADAM10 ctr 26.9 | ADAM17 confirm 14.3
Cc1ccc(C)c(NC(=O)CNS(=O)(=O)c2ccc3[nH]c(=O)oc3c2)c1	none (no result: V-ATPase pHluor, Lipid droplet, MPTP inh, aDG glyco up)
CC(=O)N1c2ccc(S(=O)(=O)N3CCC(C(=O)Nc4cccc(C(F)(F)F)c4)CC3)cc2CC1C (stereo unspecified)	ADAM17 inh 10 | ADAM10 ctr inactive | ADAM17 confirm 9.4
CCN(c1ccccc1)S(=O)(=O)c1c[nH]c2ccc([N+](=O)[O-])cc12	ADAM17 inh 9.3 | ADAM10 ctr 31.7 | ADAM17 confirm 16.5
COc1ccc(NC(=O)Nc2ccc3c(c2)C(=O)N([C@H](C)CO)C[C@H](C)[C@@H](CN(C)S(=O)(=O)c2ccc(OC)cc2)O3)cc1	none (no result: Lipid droplet)
O=C(CSc1nnc(-c2ccccn2)n1-c1ccccc1)c1ccc(F)cc1	none (no result: V-ATPase pHluor, Lipid droplet, MPTP inh, aDG glyco up)
COC(=O)[C@@]12CCCCN1[C@H](c1ccc(SC3CCCCC3)c(OC)c1)[C@@H]1C(=O)N(C)C(=O)[C@@H]12	ADAM17 inh 10.1 (no result: Lipid droplet) | ADAM10 ctr 29.1 | ADAM17 confirm 17.1
Cc1[nH]c2ccccc2c1CCNC(=O)c1ccc2nccnc2c1	none
CCCSc1ccc([C@@H]2[C@H]3C(=O)N(CC)C(=O)[C@H]3[C@]3(C(=O)OC)CCCN23)cc1	ADAM17 inh 13.3 (no result: Lipid droplet) | ADAM10 ctr inactive | ADAM17 confirm inactive
COc1ccccc1-c1ccc(OCCCN2CCC(C(O)(c3ccccc3)c3ccccc3)CC2)cc1	none (no result: V-ATPase pHluor, Lipid droplet, MPTP inh, aDG glyco up)
Cc1ccc(C(=O)OCC(=O)Nc2cc(C(C)(C)C)no2)c(C)c1	ADAM17 inh 11.7 (no result: Lipid droplet) | ADAM10 ctr 33.0 | ADAM17 confirm 17.3
N/C(=N\C(=O)OCc1ccccc1)N(Cc1ccccc1)C(C#CC1=CCCCC1)Cc1ccccc1 (stereo unspecified)	none (no result: V-ATPase pHluor, Lipid droplet, MPTP inh, aDG glyco up)
O=C(Nc1cccc(-c2csc(-c3ccccc3)n2)c1)c1cccs1	ADAM17 inh 9.8 | ADAM10 ctr inactive | ADAM17 confirm 12
CC(C)(C)c1ccc(-c2nnc(SCC(=O)Nc3ccc(S(=O)(=O)Nc4nccs4)cc3)n2Cc2ccco2)cc1	ADAM17 inh 9.6 (no result: V-ATPase pHluor, Lipid droplet, MPTP inh, aDG glyco up) | ADAM10 ctr 23 | ADAM17 confirm 13
CCOc1ccc(NC(=O)c2cc(-c3ccc(Cl)cc3)nc3ccccc23)cc1	none (no result: V-ATPase pHluor, Lipid droplet, MPTP inh, aDG glyco up)
COc1ccc(OC)c(NC(=O)c2cc(-c3ccc(F)cc3OC(C)C)n[nH]2)c1	ADAM17 inh 8.8 (no result: V-ATPase pHluor, Lipid droplet) | ADAM10 ctr inactive | ADAM17 confirm 9.3
CC(Oc1ccccc1Cl)C(=O)N1CCCN(C)CC1 (stereo unspecified)	none
Cc1ccc(Cn2ccc(=O)c(OCc3c(Cl)cccc3Cl)c2C)cc1	ADAM17 inh 11 (no result: V-ATPase pHluor) | ADAM10 ctr inactive | ADAM17 confirm 10
CCOC(=O)Cn1c(C(=O)OCC)cc2sccc21	ADAM17 inh 9.2 | ADAM10 ctr inactive | ADAM17 confirm inactive
C=CCN(C(=O)[C@@H](CCCC)[C@@H](O)c1ccc2ccccc2c1)c1ccccc1	none (no result: V-ATPase pHluor, Lipid droplet, MPTP inh, aDG glyco up)
C=C(C)c1cccc(C(C)(C)NC(=O)N2CCCC2)c1	ADAM17 inh 9.1 | ADAM10 ctr inactive | ADAM17 confirm inactive
CC(=O)Nc1ccc(-c2ccnc3c2CC(C)(C(=O)NCCc2ccccc2)O3)cc1 (stereo unspecified)	ADAM17 inh 9.5 (no result: V-ATPase pHluor, Lipid droplet) | ADAM10 ctr inactive | ADAM17 confirm inactive
Cc1nnc(SC/C=C/c2ccccc2)n(N)c1=O	none
CCN(c1ccc(OCC(=O)OCC(=O)c2c(N)n(C)c(=O)n(C)c2=O)cc1)S(=O)(=O)c1ccccc1	none
CN(CC(=O)Nc1cccc(F)c1)C(=O)c1cn(-c2ccccc2)nc1-c1ccc(Cl)cc1	ADAM17 inh 9.4 (no result: Lipid droplet) | ADAM10 ctr 28 | ADAM17 confirm 17
